Entries after “also recorded” stand apart in the source; their conditions may differ. Read-outs that look alike come from different tables or passages of the source.
Columns and labels:
[1] = integrated PopPK model in adults; cited from earlier work
[2] = Refined pediatric population pharmacokinetic; format: in vivo, children (pediatric patients); conditions: for Relative oral bioavailability: set to 100% for 0.12 mg/kg
Summary of the method: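 Children from birth to <18 y (VTE and post-Fontan) received oral bodyweight-adjusted rivaroxaban at 0.4 mg–20 mg, as single or multiple o.d./b.i.d./t.i.d. doses of tablet, oral suspension or granules. Plasma concentrations were fitted by PopPK with an 82.48 kg adult reference weight. Age, dose/kg on F1, formulation on ka, renal function and Fontan were screened graphically, then against random-effect estimates.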

CYP3A7 = CYP3A7 (Homo sapiens, UniProt P24462); assay: In vitro analyses of CYP3A7 contribution; format: in vitro ADME; conditions: historic and recently repeated in vitro analyses, unpublished, data on file
Sequence of CYP3A7 (P24462 whole entry): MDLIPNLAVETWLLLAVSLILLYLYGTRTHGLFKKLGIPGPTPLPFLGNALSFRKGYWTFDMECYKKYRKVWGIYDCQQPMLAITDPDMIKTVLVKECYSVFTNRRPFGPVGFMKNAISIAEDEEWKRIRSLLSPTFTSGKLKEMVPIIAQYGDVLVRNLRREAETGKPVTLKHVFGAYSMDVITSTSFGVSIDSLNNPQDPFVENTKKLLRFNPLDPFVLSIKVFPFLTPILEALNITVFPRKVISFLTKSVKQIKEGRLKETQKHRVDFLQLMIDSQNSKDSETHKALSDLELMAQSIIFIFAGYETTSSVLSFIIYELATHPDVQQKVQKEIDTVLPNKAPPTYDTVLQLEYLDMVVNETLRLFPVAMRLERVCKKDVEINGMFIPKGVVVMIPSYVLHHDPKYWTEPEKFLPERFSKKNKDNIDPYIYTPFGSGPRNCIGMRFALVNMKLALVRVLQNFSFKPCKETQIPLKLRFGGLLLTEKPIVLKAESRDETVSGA

[3] = cited from earlier work
[4] = cited from earlier work; remark: listed apart in the source
[5] = subject with a bodyweight of 70 kg; cited from earlier work
[6] = PopPK fixed effect, children, reference BW 82.48 kg

For `O=C(NC[C@H]1CN(c2ccc(N3CCOCC3=O)cc2)C(=O)O1)c1ccc(Cl)s1` [rivaroxaban], the Total plasma clearance [1] is given as 6.58 L/h, the “ka, tablet, granules for oral suspension and diluted ready-to-use oral suspension” value [2] is given as 0.799 h⁻¹ and the “ka, undiluted ready-to-use oral suspension” value [2] is given as 0.226 h⁻¹. The “ka for tablets, granules and diluted suspension” value ([2]; PopPK fixed effect, children) was 0.799 h⁻¹, the “ka for undiluted suspension” value ([2]; PopPK fixed effect, children) was 0.226 h⁻¹ and the “CL for subject with BW of 82.48 kg” value [2, 6] was 8.02 L/h. For the same compound, the “Q for subjects with BW of 82.48 kg” value [2, 6] was 2.50 L/h, the “Vc for subject with BW of 82.48 kg” value [2, 6] was 53.2 L and the “Vp for subject with BW of 82.48 kg” value [2, 6] was 59.1 L. The “Exponent to scale Vc and Vp on BW” value ([2]; allometric exponent, assumed identical for Vc and Vp) was 0.821, the “Exponent to scale Q on BW” value ([2]; allometric exponent, children) was 0.761 and the Relative oral bioavailability ([2]; at 0.30 mg/kg) was 79.1%. For the same compound, the Relative oral bioavailability ([2]; at 0.50 mg/kg) was 68.1%, the “Effect of bodyweight on CL, Q, Vc and Vp” value ([2]; covariate analysis) was “significant effect” and the “Effect of age on CL or F1” value ([2]; covariate analysis, age 0 to 18 years) was “No effect”. For the same compound, the “Influence of renal function on PK” value ([2]; covariate analysis, four approaches, eGFR 43.8 to 456 ml/min/1.73 m^2) was “None of the four methods to test for an influence of renal function led to a significant improvement; also recorded: None of the four tested methods could improve the model fit”, the “Effect of comedication (weak or moderate CYP3A4 inhibitors, CYP3A4 inducers) on CL or F1” value ([2]; exploratory evaluation) was “no significant effect” and the clearance ([2]; human, plasma, oral) was 134 mL/min. For the same compound, the “ωCL2 (exponential), interindividual variability” value ([2]; random effect on CL) was 0.0705, the “ωF12 (exponential), interindividual variability” value ([2]; random effect on F1) was 0.0612 and the “Population variation of CL (interindividual variability)” value ([2]; sqrt{exp(ω^2)-1}*100) was 27.0%. For the same compound, the “Population variation of F1 (interindividual variability)” value ([2]; sqrt{exp(ω^2)-1}*100) was 25.1%, the “Dose-dependency of relative oral bioavailability” value ([2]; ~0.1 to 0.5 mg/kg single doses) was “decrease with increasing dose per bodyweight” and the “Contribution of CYP3A7 to the high clearance below 2 years” value (CYP3A7) was “could also be excluded”. For the same compound, the “Share of elimination by CYP3A, glomerular filtration and tubular secretion” value ([3]; adult mass balance data) was ~ 54%, the “Excreted unchanged via feces” value ([3]; adult mass balance) was 7% and the “Share of elimination by CYP2J2” value ([3]; adult mass balance) was 14%. The “Share of elimination by CYP-independent hydrolysis” value ([3]; adult mass balance) was 14%, the “Unaccounted in the mass balance study” value ([3]; adult mass balance) was 11% and the “Biopharmaceutics Classification System class” value [4] was “class 2”. For the same compound, the Total plasma clearance [5] was 7.26 L/h.
